Laboratory results reported in ChEMBL document CHEMBL4689842, “EUbOPEN Chemogenomics Library wave 1” (2021).

System: HEK-293T
Test: Multiplex assay against HEK293T;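 on Population Tubulin-Different-Phenotype (%): share of the cells with healthy nuclei that show this phenotype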
Type: toxicity, cell-based
Conditions: human
Method in brief: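 Tubulin, mitochondrial-mass and membrane-permeability phenotypes are per cents of healthy-nucleus cells. Cells were gated by CellPathfinder machine learning into Hoechst high-intensity objects or normal cells, normal cells into healthy, pyknosed or fragmented nuclei, and pyknosed cells into mitotic or apoptotic. Before that, live cells stained at seeding with Hoechst33342, BioTracker Green Microtubule Cytoskeleton Dye, MitoTracker Red and Annexin V Alexa Fluor 680 were imaged on a CQ1 microscope at 37°C and 5% CO2 after compound addition.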

[1] = 12 h, 1 µM, compound concentration 1 uM, replicate 1
[2] = 12 h, 1 µM, compound concentration 1 uM, replicate 2
[3] = 12 h, 10 µM, compound concentration 10 uM, replicate 1
[4] = 12 h, 10 µM, compound concentration 10 uM, replicate 2
[5] = 24 h, 1 µM, compound concentration 1 uM, replicate 1
[6] = 24 h, 1 µM, compound concentration 1 uM, replicate 2
[7] = 24 h, 10 µM, compound concentration 10 uM, replicate 1
[8] = 24 h, 10 µM, compound concentration 10 uM, replicate 2
[9] = 48 h, 1 µM, compound concentration 1 uM, replicate 1
[10] = 48 h, 1 µM, compound concentration 1 uM, replicate 2
[11] = 48 h, 10 µM, compound concentration 10 uM, replicate 1
[12] = 48 h, 10 µM, compound concentration 10 uM, replicate 2

C=CC(=O)Nc1cccc(Sc2nc(Nc3ccc(N4CCN(C)CC4)cc3)ncc2Cl)c1
Population Apoptotic (%) [1]: 33%
Population Fragmented Nuclei (%) [1]: 28%
Population Healthy Nuclei (%) [1]: 14%
Population Hoechst High Intensity Objects (%) [1]: 16%
Population Membrane Permeable-Phenotype (%) [1]: 22%
Population Mitochondria Different-Phenotype (%) [1]: 15%
Population Mitotic Cells (%) [1]: 66%
Population Normal (%) [1]: 83%
Population Pyknosed Nuclei (%) [1]: 57%
Population Tubulin-Different-Phenotype (%) [1]: 58%
Total Cell Count [1]: 748
Population Apoptotic (%) [2]: 20%
Population Fragmented Nuclei (%) [2]: 4%
Population Healthy Nuclei (%) [2]: 64%
Population Hoechst High Intensity Objects (%) [2]: 10%
Population Membrane Permeable-Phenotype (%) [2]: 7%
Population Mitochondria Different-Phenotype (%) [2]: 44%
Population Mitotic Cells (%) [2]: 79%
Population Normal (%) [2]: 89%
Population Pyknosed Nuclei (%) [2]: 30%
Population Tubulin-Different-Phenotype (%) [2]: 98%
Total Cell Count [2]: 1010
Population Apoptotic (%) [3]: 21%
Population Fragmented Nuclei (%) [3]: 26%
Population Healthy Nuclei (%) [3]: 38%
Population Hoechst High Intensity Objects (%) [3]: 21%
Population Membrane Permeable-Phenotype (%) [3]: 10%
Population Mitochondria Different-Phenotype (%) [3]: 13%
Population Mitotic Cells (%) [3]: 78%
Population Normal (%) [3]: 78%
Population Pyknosed Nuclei (%) [3]: 35%
Population Tubulin-Different-Phenotype (%) [3]: 14%
Total Cell Count [3]: 476
Population Apoptotic (%) [4]: 6%
Population Fragmented Nuclei (%) [4]: 7%
Population Healthy Nuclei (%) [4]: 84%
Population Hoechst High Intensity Objects (%) [4]: 3%
Population Membrane Permeable-Phenotype (%) [4]: 5%
Population Mitochondria Different-Phenotype (%) [4]: 16%
Population Mitotic Cells (%) [4]: 93%
Population Normal (%) [4]: 96%
Population Pyknosed Nuclei (%) [4]: 7%
Population Tubulin-Different-Phenotype (%) [4]: 25%
Total Cell Count [4]: 1448
Population Apoptotic (%) [5]: 55%
Population Fragmented Nuclei (%) [5]: 34%
Population Healthy Nuclei (%) [5]: 26%
Population Hoechst High Intensity Objects (%) [5]: 14%
Population Membrane Permeable-Phenotype (%) [5]: 18%
Population Mitochondria Different-Phenotype (%) [5]: 12%
Population Mitotic Cells (%) [5]: 44%
Population Normal (%) [5]: 85%
Population Pyknosed Nuclei (%) [5]: 39%
Population Tubulin-Different-Phenotype (%) [5]: 52%
Total Cell Count [5]: 683
Population Apoptotic (%) [6]: 28%
Population Fragmented Nuclei (%) [6]: 6%
Population Healthy Nuclei (%) [6]: 63%
Population Hoechst High Intensity Objects (%) [6]: 10%
Population Membrane Permeable-Phenotype (%) [6]: 6%
Population Mitochondria Different-Phenotype (%) [6]: 63%
Population Mitotic Cells (%) [6]: 71%
Population Normal (%) [6]: 89%
Population Pyknosed Nuclei (%) [6]: 29%
Population Tubulin-Different-Phenotype (%) [6]: 97%
Total Cell Count [6]: 914
Population Apoptotic (%) [7]: 26%
Population Fragmented Nuclei (%) [7]: 18%
Population Healthy Nuclei (%) [7]: 64%
Population Hoechst High Intensity Objects (%) [7]: 12%
Population Membrane Permeable-Phenotype (%) [7]: 10%
Population Mitochondria Different-Phenotype (%) [7]: 12%
Population Mitotic Cells (%) [7]: 73%
Population Normal (%) [7]: 87%
Population Pyknosed Nuclei (%) [7]: 17%
Population Tubulin-Different-Phenotype (%) [7]: 30%
Total Cell Count [7]: 470
Population Apoptotic (%) [8]: 4%
Population Fragmented Nuclei (%) [8]: 20%
Population Healthy Nuclei (%) [8]: 76%
Population Hoechst High Intensity Objects (%) [8]: 4%
Population Membrane Permeable-Phenotype (%) [8]: 7%
Population Mitochondria Different-Phenotype (%) [8]: 2%
Population Mitotic Cells (%) [8]: 95%
Population Normal (%) [8]: 95%
Population Pyknosed Nuclei (%) [8]: 3%
Population Tubulin-Different-Phenotype (%) [8]: 19%
Total Cell Count [8]: 2375

CNC(=O)Nc1ccc(-c2nc(N3CC4CCC(C3)O4)c3cnn(C4CCC5(CC4)OCCO5)c3n2)cc1
Population Apoptotic (%) [1]: 55%
Population Fragmented Nuclei (%) [1]: 24%
Population Healthy Nuclei (%) [1]: 6%
Population Hoechst High Intensity Objects (%) [1]: 20%
Population Membrane Permeable-Phenotype (%) [1]: 0%
Population Mitochondria Different-Phenotype (%) [1]: 75%
Population Mitotic Cells (%) [1]: 44%
Population Normal (%) [1]: 79%
Population Pyknosed Nuclei (%) [1]: 68%
Population Tubulin-Different-Phenotype (%) [1]: 50%
Total Cell Count [1]: 149
Population Apoptotic (%) [2]: 23%
Population Fragmented Nuclei (%) [2]: 9%
Population Healthy Nuclei (%) [2]: 26%
Population Hoechst High Intensity Objects (%) [2]: 10%
Population Membrane Permeable-Phenotype (%) [2]: 8%
Population Mitochondria Different-Phenotype (%) [2]: 32%
Population Mitotic Cells (%) [2]: 76%
Population Normal (%) [2]: 89%
Population Pyknosed Nuclei (%) [2]: 64%
Population Tubulin-Different-Phenotype (%) [2]: 24%
Total Cell Count [2]: 155
Population Apoptotic (%) [3]: 76%
Population Fragmented Nuclei (%) [3]: 18%
Population Healthy Nuclei (%) [3]: 7%
Population Hoechst High Intensity Objects (%) [3]: 26%
Population Membrane Permeable-Phenotype (%) [3]: 11%
Population Mitochondria Different-Phenotype (%) [3]: 88%
Population Mitotic Cells (%) [3]: 23%
Population Normal (%) [3]: 73%
Population Pyknosed Nuclei (%) [3]: 73%
Population Tubulin-Different-Phenotype (%) [3]: 88%
Total Cell Count [3]: 167
Population Apoptotic (%) [4]: 56%
Population Fragmented Nuclei (%) [4]: 8%
Population Healthy Nuclei (%) [4]: 8%
Population Hoechst High Intensity Objects (%) [4]: 7%
Population Membrane Permeable-Phenotype (%) [4]: 6%
Population Mitochondria Different-Phenotype (%) [4]: 100%
Population Mitotic Cells (%) [4]: 43%
Population Normal (%) [4]: 92%
Population Pyknosed Nuclei (%) [4]: 82%
Population Tubulin-Different-Phenotype (%) [4]: 100%
Total Cell Count [4]: 182
Population Apoptotic (%) [5]: 68%
Population Fragmented Nuclei (%) [5]: 32%
Population Healthy Nuclei (%) [5]: 5%
Population Hoechst High Intensity Objects (%) [5]: 29%
Population Membrane Permeable-Phenotype (%) [5]: 16%
Population Mitochondria Different-Phenotype (%) [5]: 66%
Population Mitotic Cells (%) [5]: 31%
Population Normal (%) [5]: 70%
Population Pyknosed Nuclei (%) [5]: 61%
Population Tubulin-Different-Phenotype (%) [5]: 16%
Total Cell Count [5]: 151
Population Apoptotic (%) [6]: 21%
Population Fragmented Nuclei (%) [6]: 12%
Population Healthy Nuclei (%) [6]: 34%
Population Hoechst High Intensity Objects (%) [6]: 10%
Population Membrane Permeable-Phenotype (%) [6]: 8%
Population Mitochondria Different-Phenotype (%) [6]: 35%
Population Mitotic Cells (%) [6]: 78%
Population Normal (%) [6]: 89%
Population Pyknosed Nuclei (%) [6]: 53%
Population Tubulin-Different-Phenotype (%) [6]: 20%
Total Cell Count [6]: 158
Population Apoptotic (%) [7]: 81%
Population Fragmented Nuclei (%) [7]: 23%
Population Healthy Nuclei (%) [7]: 3%
Population Hoechst High Intensity Objects (%) [7]: 27%
Population Membrane Permeable-Phenotype (%) [7]: 25%
Population Mitochondria Different-Phenotype (%) [7]: 75%
Population Mitotic Cells (%) [7]: 18%
Population Normal (%) [7]: 72%
Population Pyknosed Nuclei (%) [7]: 73%
Population Tubulin-Different-Phenotype (%) [7]: 75%
Total Cell Count [7]: 165
Population Apoptotic (%) [8]: 68%
Population Fragmented Nuclei (%) [8]: 10%
Population Healthy Nuclei (%) [8]: 17%
Population Hoechst High Intensity Objects (%) [8]: 11%
Population Membrane Permeable-Phenotype (%) [8]: 17%
Population Mitochondria Different-Phenotype (%) [8]: 85%
Population Mitotic Cells (%) [8]: 31%
Population Normal (%) [8]: 88%
Population Pyknosed Nuclei (%) [8]: 72%
Population Tubulin-Different-Phenotype (%) [8]: 96%
Total Cell Count [8]: 182
Population Apoptotic (%) [9]: 62%
Population Fragmented Nuclei (%) [9]: 46%
Population Healthy Nuclei (%) [9]: 3%
Population Hoechst High Intensity Objects (%) [9]: 33%
Population Membrane Permeable-Phenotype (%) [9]: 0%
Population Mitochondria Different-Phenotype (%) [9]: 66%
Population Mitotic Cells (%) [9]: 37%
Population Normal (%) [9]: 66%
Population Pyknosed Nuclei (%) [9]: 50%
Population Tubulin-Different-Phenotype (%) [9]: 33%
Total Cell Count [9]: 144
Population Apoptotic (%) [10]: 34%
Population Fragmented Nuclei (%) [10]: 13%
Population Healthy Nuclei (%) [10]: 46%
Population Hoechst High Intensity Objects (%) [10]: 11%
Population Membrane Permeable-Phenotype (%) [10]: 1%
Population Mitochondria Different-Phenotype (%) [10]: 50%
Population Mitotic Cells (%) [10]: 65%
Population Normal (%) [10]: 88%
Population Pyknosed Nuclei (%) [10]: 40%
Population Tubulin-Different-Phenotype (%) [10]: 61%
Total Cell Count [10]: 138
Population Apoptotic (%) [11]: 84%
Population Fragmented Nuclei (%) [11]: 35%
Population Healthy Nuclei (%) [11]: 8%
Population Hoechst High Intensity Objects (%) [11]: 23%
Population Membrane Permeable-Phenotype (%) [11]: 11%
Population Mitochondria Different-Phenotype (%) [11]: 100%
Population Mitotic Cells (%) [11]: 15%
Population Normal (%) [11]: 76%
Population Pyknosed Nuclei (%) [11]: 56%
Population Tubulin-Different-Phenotype (%) [11]: 100%
Total Cell Count [11]: 146
Population Apoptotic (%) [12]: 65%
Population Fragmented Nuclei (%) [12]: 8%
Population Healthy Nuclei (%) [12]: 40%
Population Hoechst High Intensity Objects (%) [12]: 8%
Population Membrane Permeable-Phenotype (%) [12]: 1%
Population Mitochondria Different-Phenotype (%) [12]: 83%
Population Mitotic Cells (%) [12]: 34%
Population Normal (%) [12]: 91%
Population Pyknosed Nuclei (%) [12]: 51%
Population Tubulin-Different-Phenotype (%) [12]: 90%
Total Cell Count [12]: 181
